ChEMBL document CHEMBL3525963, “Tissue distribution and elimination of [14C]apixaban in rats” (Drug Metab Dispos, 2011)

Columns and labels:
Settings in all cases: in vivo
Thymus = test: Biodistribution in female Sprague-Dawley rat thymus at 5 mg/kg, po administered as single dose measured after 0.5 hrs; format: ADME, organism-based; parameters: dose 5 mg/kg, dosed compound name [14C]-apixaban, route oral
In short: (§1)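 [¹⁴C]Apixaban given by oral gavage at 5 mg/kg (100 μCi/kg) in 0.5% Tween 80 in Labrafil (1.0 mg/mL dosing solution) to rats fasted overnight through 4 h post-dose. One rat per time point; carcass frozen in hexane/dry ice. Quantitative whole-body autoradiography used 40 µm sagittal sections and a phosphor imaging plate calibrated with [¹⁴C]glucose standards (0.001–6.5 μCi/g). Read-out in µg eq apixaban/g; LLOQ 0.037 μg eq/g.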

Rattus norvegicus [1] = test: Biodistribution in pregnant Sprague-Dawley rat amnion at 5 mg/kg, po administered as single dose measured after 24 hrs; format: ADME, organism-based; parameters: dose 5 mg/kg, dosed compound name [14C]-apixaban, route oral
Blood [2] = test: Biodistribution in male Sprague-Dawley rat blood at 5 mg/kg, po administered as single dose measured after 72 hrs; format: ADME, organism-based; parameters: dose 5 mg/kg, dosed compound name [14C]-apixaban, route oral
In short: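 Fasted male SD rats (225-252 g) each received one oral gavage dose of [14C]apixaban, 5 mg/kg (100 μCi/kg), in 0.5% Tween 80/Labrafil vehicle. One rat was killed per time point, from 0.5 to 168 h. Frozen carcasses were cut into 40 µm sagittal whole-body sections and read by QWBA phosphor imaging against [14C]glucose calibrants. Results are in µg apixaban eq/g; BLQ <0.037 µg eq/g.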

Adrenal gland [3] = test: Biodistribution in female Sprague-Dawley rat adrenal gland at 5 mg/kg, po administered as single dose measured after 0.5 hrs; format: ADME, organism-based; parameters: dose 5 mg/kg, dosed compound name [14C]-apixaban, route oral; in short: as §1
Pancreas [4] = test: Biodistribution in female Sprague-Dawley rat pancreas at 5 mg/kg, po administered as single dose measured after 8 hrs; format: ADME, organism-based; parameters: dose 5 mg/kg, dosed compound name [14C]-apixaban, route oral; in short: as §1
Rattus norvegicus [5] = test: Biodistribution in male Sprague-Dawley rat brown fat at 5 mg/kg, po administered as single dose measured after 8 hrs; format: ADME, organism-based, Brown adipose tissue; parameters: dose 5 mg/kg, dosed compound name [14C]-apixaban, route oral
In short: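 Fasted male rats, 225-252 g, received [14C]apixaban by single oral gavage at 100 μCi/kg in 0.5% Tween 80/Labrafil. One rat was killed per time point and the carcass frozen. Tissue radioactivity was quantified by QWBA (40 µm sagittal sections, phosphor plate, [14C]glucose calibration) as µg eq apixaban/g, with LLOQ 0.037 μg eq/g.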

Rattus norvegicus [6] = test: Biodistribution in pregnant Sprague-Dawley rat bone marrow at 5 mg/kg, po administered as single dose measured after 0.5 hrs; format: ADME, organism-based; parameters: dose 5 mg/kg, dosed compound name [14C]-apixaban, route oral
Adrenal gland [7] = test: Biodistribution in pregnant Sprague-Dawley rat adrenal gland at 5 mg/kg, po administered as single dose measured after 4 hrs; format: ADME, organism-based; parameters: dose 5 mg/kg, dosed compound name [14C]-apixaban, route oral
In short: (§2)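 Fasted pregnant SD rats (n=6, 270-319 g) each received one oral gavage dose of [14C]apixaban, 5 mg/kg (100 μCi/kg), in 0.5% Tween 80/Labrafil. One rat was killed at each of 0.5, 1, 4, 8, 24 and 48 h. Carcasses were frozen in hexane/dry ice, cut into 40 µm sagittal sections, exposed to phosphor plates and quantified against [14C]glucose standards as µg eq/g. LLOQ was 0.037 µg eq/g.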

Rattus norvegicus [8] = test: Biodistribution in fetal liver of pregnant Sprague-Dawley rat at 5 mg/kg, po administered as single dose measured after 8 hrs; format: ADME, organism-based; parameters: dose 5 mg/kg, dosed compound name [14C]-apixaban, route oral
In short: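 Pregnant SD rats received a single oral gavage of [14C]apixaban at 5 mg/kg (100 μCi/kg; 1.0 mg/mL, 20 μCi/mL in 0.5% Tween 80/Labrafil) after fasting, one dam per time point. Frozen carcasses were cut into 40 µm sagittal sections and read by phosphor-imaging QWBA against [14C]glucose standards. Fetal tissue radioactivity is reported as µg eq/g, with LLOQ 0.037 µg eq/g.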

Liver = test: Biodistribution in male Sprague-Dawley rat liver at 5 mg/kg, po administered as single dose measured after 24 hrs; format: ADME, organism-based; parameters: dose 5 mg/kg, dosed compound name [14C]-apixaban, route oral
In short: (§3)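 [14C]apixaban (1.0 mg/mL, 20 μCi/mL) in 0.5% Tween 80 in Labrafil, given by oral gavage at 100 μCi/kg to male rats (225-252 g) fasted overnight through 4 h post-dose. One rat per time point. Carcasses frozen in hexane/dry ice and cut into 40 µm sagittal sections. QWBA read on phosphor plates against [14C]glucose standards, reported as µg eq/g. LLOQ 0.037 µg eq/g.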

Blood [9] = test: AUC (0 to infinity) in pregnant Sprague-Dawley rat blood at 5 mg/kg, po administered as single dose; format: ADME, organism-based; parameters: time infinity, dose 5 mg/kg, dosed compound name [14C]-apixaban, route oral
Plasma = test: AUC (0 to t) in lactating Sprague-Dawley rat plasma at 5 mg/kg, po administered as single dose; format: ADME, organism-based; parameters: dose 5 mg/kg, dosed compound name [14C]-apixaban, route oral
In short: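 Fasted lactating SD rats received 5 mg/kg [14C]apixaban orally (formulation 5.0 mg/mL, 20 μCi/mL). Oxytocin was injected subcutaneously 15 min before collection, and 1 mL milk was taken under anesthesia by milking machine. Sampling was predose and at 0.5–24 h, 3 rats per time point. Plasma was obtained at 1300g for 10 min. Duplicate 50–100 µL aliquots were counted by LSC for 10 min. AUC was calculated in WinNonlin.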

Rattus norvegicus [10] = test: Biodistribution in pregnant Sprague-Dawley rat amnion at 5 mg/kg, po administered as single dose measured after 48 hrs; format: ADME, organism-based; parameters: dose 5 mg/kg, dosed compound name [14C]-apixaban, route oral; in short: as §2
Blood [11] = test: Cmax in female Sprague-Dawley rat blood at 5 mg/kg, po administered as single dose; format: ADME, organism-based; parameters: dose 5 mg/kg, dosed compound name [14C]-apixaban, route oral
In short: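 Fasted male, female or pregnant SD rats received a single oral gavage of 5 mg/kg (100 μCi/kg) in 0.5% Tween 80/Labrafil. One rat was killed per time point, up to 168 h (48 h for pregnant). Blood was collected into K3EDTA. Blood radioactivity came from autoradiogram or LSC data, and Cmax was taken from the concentration-time profile.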

Harderian gland [12] = test: Biodistribution in pregnant Sprague-Dawley rat harderian gland at 5 mg/kg, po administered as single dose measured after 8 hrs; format: ADME, organism-based; parameters: dose 5 mg/kg, dosed compound name [14C]-apixaban, route oral
Adrenal gland [13] = test: Biodistribution in female Sprague-Dawley rat adrenal gland at 5 mg/kg, po administered as single dose measured after 8 hrs; format: ADME, organism-based; parameters: dose 5 mg/kg, dosed compound name [14C]-apixaban, route oral; in short: as §1
Brain = test: Biodistribution in male Sprague-Dawley rat brain at 5 mg/kg, po administered as single dose measured after 1 hr; format: ADME, organism-based; parameters: dose 5 mg/kg, dosed compound name [14C]-apixaban, route oral
Pancreas [14] = test: Biodistribution in male Sprague-Dawley rat pancreas at 5 mg/kg, po administered as single dose measured after 1 hr; format: ADME, organism-based; parameters: dose 5 mg/kg, dosed compound name [14C]-apixaban, route oral; in short: as §3
Rattus norvegicus [15] = test: Biodistribution in male Sprague-Dawley rat pituitary gland at 5 mg/kg, po administered as single dose measured after 1 hr; format: ADME, organism-based; parameters: dose 5 mg/kg, dosed compound name [14C]-apixaban, route oral
Rattus norvegicus [16] = test: Biodistribution in female Sprague-Dawley rat bone marrow at 5 mg/kg, po administered as single dose measured after 0.5 hrs; format: ADME, organism-based; parameters: dose 5 mg/kg, dosed compound name [14C]-apixaban, route oral
In short: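 [14C]apixaban (20 μCi/mL in dosing solution) in 0.5% Tween 80 in Labrafil given by oral gavage to fasted female rats, 206-213 g, at 100 μCi/kg. One rat per time point was euthanized and snap-frozen. Sagittal 40 µm whole-body sections were read by QWBA phosphor imaging against [14C]glucose standards. Results are in µg eq apixaban/g, with LLOQ 0.037 μg eq/g.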

Harderian gland [17] = test: Biodistribution in female Sprague-Dawley rat harderian gland at 5 mg/kg, po administered as single dose measured after 1 hr; format: ADME, organism-based; parameters: dose 5 mg/kg, dosed compound name [14C]-apixaban, route oral; in short: as §1
Muscle tissue = test: Biodistribution in pregnant Sprague-Dawley rat muscle at 5 mg/kg, po administered as single dose measured after 8 hrs; format: ADME, organism-based; parameters: dose 5 mg/kg, dosed compound name [14C]-apixaban, route oral

- Radiolabel recovery (Thymus): 0.2 ugequiv/g
- Radiolabel recovery (Rattus norvegicus [1]): 3.52 ugequiv/g
- Radiolabel recovery (Adrenal gland [3]): 0.56 ugequiv/g
- Radiolabel recovery (Pancreas [4]): 0.19 ugequiv/g
- Radiolabel recovery (Rattus norvegicus [5]): 0.07 ugequiv/g
- Radiolabel recovery (Rattus norvegicus [6]): 0.5 ugequiv/g
- Radiolabel recovery (Adrenal gland [7]): 2.3 ugequiv/g
- Radiolabel recovery (Rattus norvegicus [8]): 0.06 ugequiv/g
- Radiolabel recovery (Liver): < 0.037 ugequiv/g
- AUC (Blood [9]): 7200 ngequiv.hr/g
- AUCt (Plasma): 3420 ngequiv.hr/g
- Cmax (Blood [11]): 880 ngequiv/g
- Radiolabel recovery (Harderian gland [12]): 0.19 ugequiv/g
- Radiolabel recovery (Adrenal gland [13]): 0.3 ugequiv/g
- Radiolabel recovery (Brain): < 0.037 ugequiv/g
- Radiolabel recovery (Pancreas [14]): 0.62 ugequiv/g
- Radiolabel recovery (Rattus norvegicus [15]): 0.59 ugequiv/g
- Radiolabel recovery (Rattus norvegicus [16]): 0.29 ugequiv/g
- Radiolabel recovery (Harderian gland [17]): 0.64 ugequiv/g
- Radiolabel recovery (Muscle tissue): 0.05 ugequiv/g
Compound: COc1ccc(-n2nc(C(N)=O)c3c2C(=O)N(c2ccc(N4CCCC[14C]4=O)cc2)CC3)cc1
- Radiolabel recovery (Blood [2]): Not sampled as not visualised in autoradiograph
- Radiolabel recovery (Rattus norvegicus [10]): Not sampled as not visualised in autoradiograph
